Measured values: ChEMBL document CHEMBL3804761, “Synthesis of a stable and orally bioavailable englerin analogue” (Bioorg Med Chem Lett, 2016)

How the values were obtained:
Format in all cases: functional
[1] = tested on: KM12; assay: Growth inhibition of human KM12 cells assessed as cell growth at 10 uM incubated for 48 hrs by sulforhodamine B assay relative to control; settings: KM12, 48 h, read-out: Activity
Summary of the method: (§1)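 Run in the standard NCI 60-cell-line screen. Cells were exposed to drug for two days, and the read-out was sulforhodamine B staining. Compound was tested at a single final concentration of 10 µM in every line, and results are reported as growth percent.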

[2] = tested on: KM12; assay: Growth inhibition of human KM12 cells incubated for 48 hrs by sulforhodamine B assay; settings: KM12, 48 h; for TGI: read-out: pTGI (converted)
Summary of the method: (§2)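 NCI 60-cell-line panel, standard protocol. Cells exposed to compound for two days, growth read by sulforhodamine B staining. Tested at five 10-fold dilutions, top concentration 100 µM, to give dose-response curves.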

[3] = Growth inhibition of human SNB19 cells assessed as cell growth at 10 uM incubated for 48 hrs by sulforhodamine B assay relative to control; settings: SNB-19, 48 h, read-out: Activity; summary of the method: as §1
[4] = tested on: NCI-H522; assay: Growth inhibition of human NCI-H522 cells incubated for 48 hrs by sulforhodamine B assay; settings: NCI-H522, 48 h; for TGI: read-out: pTGI (converted); summary of the method: as §2
[5] = tested on: SR; assay: Growth inhibition of human SR cells incubated for 48 hrs by sulforhodamine B assay; settings: for TGI: read-out: pTGI (converted)
Summary of the method: (§3)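 Tested in the standard NCI 60-cell-line protocol with two-day drug exposure and a sulforhodamine B endpoint. Compounds were first screened at a single final concentration of 10 µM, reported as growth percent. They were then run as five 10-fold dilutions starting from a high concentration of 100 µM to give dose-response curves.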

[6] = tested on: A498; assay: Growth inhibition of human A498 cells incubated for 48 hrs by sulforhodamine B assay; settings: A498, 48 h; for TGI: read-out: pTGI (converted)
[7] = Growth inhibition of human HL-60(TB) cells incubated for 48 hrs by sulforhodamine B assay; settings: HL-60, 48 h; for CC50: read-out: pLC50 (the source's name) (converted); for TGI: read-out: pTGI (converted); summary of the method: as §2
[8] = Growth inhibition of human SF268 cells incubated for 48 hrs by sulforhodamine B assay; settings: SF-268, 48 h; for TGI: read-out: pTGI (converted); summary of the method: as §2
[9] = Growth inhibition of human UO31 cells assessed as cell growth at 10 uM incubated for 48 hrs by sulforhodamine B assay relative to control; settings: UO-31, 48 h, read-out: Activity
Summary of the method: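 NCI 60-cell line standard protocol, one-dose screen: single final concentration 10 µM, 2-day drug exposure, sulforhodamine B (SRB) endpoint; read-out is growth percent relative to untreated control.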

[10] = tested on: MCF7; assay: Growth inhibition of human MCF7 cells incubated for 48 hrs by sulforhodamine B assay; settings: MCF7, 48 h; for CC50: read-out: pLC50 (the source's name) (converted); for TGI: read-out: pTGI (converted); summary of the method: as §2
[11] = Growth inhibition of human HOP62 cells incubated for 48 hrs by sulforhodamine B assay; settings: HOP-62, 48 h; for TGI: read-out: pTGI (converted); summary of the method: as §2
[12] = Growth inhibition of human PC3 cells incubated for 48 hrs by sulforhodamine B assay; settings: PC-3, 48 h; for CC50: read-out: pLC50 (the source's name) (converted); for TGI: read-out: pTGI (converted); summary of the method: as §2
[13] = Growth inhibition of human HOP92 cells incubated for 48 hrs by sulforhodamine B assay; settings: HOP-92, 48 h; summary of the method: as §2
[14] = Growth inhibition of human UACC257 cells incubated for 48 hrs by sulforhodamine B assay; settings: UACC-257, 48 h; for CC50: read-out: pLC50 (the source's name) (converted); for TGI: read-out: pTGI (converted); summary of the method: as §3
[15] = tested on: U-251; assay: Growth inhibition of human U251 cells incubated for 48 hrs by sulforhodamine B assay; settings: U-251, 48 h; for TGI: read-out: pTGI (converted); summary of the method: as §3
[16] = tested on: M14; assay: Growth inhibition of human M14 cells incubated for 48 hrs by sulforhodamine B assay; settings: M14, 48 h; for TGI: read-out: pTGI (converted); summary of the method: as §2
[17] = Growth inhibition of human SF539 cells incubated for 48 hrs by sulforhodamine B assay; settings: SF-539, 48 h; for TGI: read-out: pTGI (converted); summary of the method: as §2
[18] = tested on: K562; assay: Growth inhibition of human K562 cells incubated for 48 hrs by sulforhodamine B assay; settings: K562, 48 h; for CC50: read-out: pLC50 (the source's name) (converted); for TGI: read-out: pTGI (converted); summary of the method: as §2
[19] = tested on: K562; assay: Growth inhibition of human K562 cells assessed as cell growth at 10 uM incubated for 48 hrs by sulforhodamine B assay relative to control; settings: K562, 48 h, read-out: Activity; summary of the method: as §1
[20] = tested on: NCI-H226; assay: Growth inhibition of human NCI-H226 cells assessed as cell growth at 10 uM incubated for 48 hrs by sulforhodamine B assay relative to control; settings: NCI-H226, 48 h, read-out: Activity; summary of the method: as §1
[21] = Growth inhibition of human SF539 cells assessed as cell growth at 10 uM incubated for 48 hrs by sulforhodamine B assay relative to control; settings: SF-539, 48 h, read-out: Activity
Summary of the method: (§4)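 Single-dose screen in the NCI 60-cell-line panel at one final concentration of 10 µM. Two-day drug exposure with a sulforhodamine B endpoint. Values are growth percent for each cell line.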

[22] = tested on: NCI-H460; assay: Growth inhibition of human NCI-H460 cells incubated for 48 hrs by sulforhodamine B assay; settings: NCI-H460, 48 h; for CC50: read-out: pLC50 (the source's name) (converted); for TGI: read-out: pTGI (converted); summary of the method: as §2
[23] = tested on: MDA-MB-231; assay: Growth inhibition of human MDA-MB-231 cells assessed as cell growth at 10 uM incubated for 48 hrs by sulforhodamine B assay relative to control; settings: MDA-MB-231, 48 h, read-out: Activity; summary of the method: as §1
[24] = tested on: NCI/ADR-RES; assay: Growth inhibition of human NCI/ADR-RES cells assessed as cell growth at 10 uM incubated for 48 hrs by sulforhodamine B assay relative to control; settings: read-out: Activity; summary of the method: as §1
[25] = tested on: NCI-H23; assay: Growth inhibition of human NCI-H23 cells assessed as cell growth at 10 uM incubated for 48 hrs by sulforhodamine B assay relative to control; settings: NCI-H23, 48 h, read-out: Activity; summary of the method: as §1
[26] = Growth inhibition of human RPMI8226 cells incubated for 48 hrs by sulforhodamine B assay; settings: RPMI-8226, 48 h; for CC50: read-out: pLC50 (the source's name) (converted); for TGI: read-out: pTGI (converted); summary of the method: as §2
[27] = Growth inhibition of human BT549 cells assessed as cell growth at 10 uM incubated for 48 hrs by sulforhodamine B assay relative to control; settings: BT-549, 48 h, read-out: Activity; summary of the method: as §1
[28] = Growth inhibition of human HOP92 cells assessed as cell growth at 10 uM incubated for 48 hrs by sulforhodamine B assay relative to control; settings: HOP-92, 48 h, read-out: Activity; summary of the method: as §4

## CC(C)[C@@]12C[C@@H](NC(=O)CO)[C@@](C)(O1)[C@@H]1CC[C@@H](C)[C@H]1[C@@H]2OC(=O)c1ccc2ccccc2c1
[1]
  growth at 10 µM: 94.5%
[2]
  GI50: 17.4 µM
  LC50: 61.7 µM
  TGI: 32.4 µM
[3]
  growth at 10 µM: 97.2%
[4]
  GI50: 15.5 µM
  LC50: 56.2 µM
  TGI: 29.5 µM
[5]
  GI50: 17.8 µM
  LC50: 81.3 µM
  TGI: 38 µM
[6]
  LC50: 29.5 µM
  TGI: 6.31 µM
[6]; read-out: GI50
  GI50: 1.62 µM
[6]; read-out: pGI50 (converted)
  GI50: 1.62 µM
[7]
  GI50: 20.4 µM
  CC50: 87.1 µM
  TGI: 41.7 µM
[8]
  GI50: 13.5 µM
  LC50 (lethal concentration, 50% net cell kill): 57.5 µM
  TGI: 28.2 µM
[9]
  growth at 10 µM: 63.3%
[10]
  GI50: 15.8 µM
  CC50: 72.4 µM
  TGI: 33.9 µM
[11]
  GI50: 15.1 µM
  LC50: 55 µM
  TGI: 28.8 µM
[12]
  GI50: 12 µM
  CC50: 52.5 µM
  TGI: 25.1 µM
[13]
  GI50: 9.33 µM
  LC50: 52.5 µM
[13]; read-out: pTGI (converted)
  TGI: 22.9 µM
[14]
  GI50: 16.2 µM
  CC50: 64.6 µM
  TGI: 32.4 µM
[15]
  GI50: 16.2 µM
  LC50 (concentration giving 50% net cell kill): 56.2 µM
  TGI: 30.2 µM
[16]
  GI50: 16.6 µM
  LC50: 58.9 µM
  TGI: 31.6 µM
[17]
  GI50: 15.5 µM
  LC50: 55 µM
  TGI: 29.5 µM
[18]
  GI50: 19.5 µM
  CC50: 95.5 µM
  TGI: 42.7 µM
[19]
  growth at 10 µM: 91.2%
[20]
  growth at 10 µM: 90.2%
[21]
  growth at 10 µM: 84.6%
[22]
  GI50: 20.4 µM
  CC50: 79.4 µM
  TGI: 40.7 µM
[23]
  growth at 10 µM: 101%
[24]
  growth at 10 µM: 46.8%
[25]
  growth at 10 µM: 80.2%
[26]
  GI50: 14.5 µM
  CC50: 85.1 µM
  TGI: 35.5 µM
[27]
  growth at 10 µM: 70.2%

## CC(C)[C@@]12C[C@@H](NC(=O)CO)[C@@](C)(O1)[C@@H]1CC[C@@H](C)[C@H]1[C@@H]2OC(=O)/C=C/C1CCCCC1
[1]
  growth at 10 µM: 104%
[2]
  GI50: > 44.7 µM
  LC50: > 44.7 µM
  TGI: > 44.7 µM
[3]
  growth at 10 µM: 103%
[4]
  GI50: > 44.7 µM
  LC50: > 44.7 µM
  TGI: > 44.7 µM
[5]
  GI50: > 44.7 µM
  LC50: > 44.7 µM
  TGI: > 44.7 µM
[6]
  LC50: > 44.7 µM
  TGI: 21.4 µM
[6]; read-out: GI50
  GI50: 5.62 µM
[6]; read-out: pGI50 (converted)
  GI50: 5.62 µM
[7]
  GI50: > 44.7 µM
  CC50: > 44.7 µM
  TGI: > 44.7 µM
[8]
  GI50: > 44.7 µM
  LC50 (lethal concentration, 50% net cell kill): > 44.7 µM
  TGI: > 44.7 µM
[9]
  growth at 10 µM: 95.1%
[10]
  GI50: > 44.7 µM
  CC50: > 44.7 µM
  TGI: > 44.7 µM
[11]
  GI50: > 44.7 µM
  LC50: > 44.7 µM
  TGI: > 44.7 µM
[12]
  GI50: > 44.7 µM
  CC50: > 44.7 µM
  TGI: > 44.7 µM
[14]
  GI50: > 44.7 µM
  CC50: > 44.7 µM
  TGI: > 44.7 µM
[15]
  GI50: > 44.7 µM
  LC50 (concentration giving 50% net cell kill): > 44.7 µM
  TGI: > 44.7 µM
[16]
  GI50: > 44.7 µM
  LC50: > 44.7 µM
  TGI: > 44.7 µM
[17]
  GI50: > 44.7 µM
  LC50: > 44.7 µM
  TGI: > 44.7 µM
[18]
  GI50: > 44.7 µM
  CC50: > 44.7 µM
  TGI: > 44.7 µM
[19]
  growth at 10 µM: 96.5%
[20]
  growth at 10 µM: 96.2%
[22]
  GI50: > 44.7 µM
  CC50: > 44.7 µM
  TGI: > 44.7 µM
[23]
  growth at 10 µM: 107%
[24]
  growth at 10 µM: 94.8%
[25]
  growth at 10 µM: 99.4%
[28]
  growth at 10 µM: 120%
[26]
  GI50: > 44.7 µM
  CC50: > 44.7 µM
  TGI: > 44.7 µM
[27]
  growth at 10 µM: 109%

## CC(C)[C@@]12C[C@@H](NC(=O)CF)[C@@](C)(O1)[C@@H]1CC[C@@H](C)[C@H]1[C@@H]2OC(=O)/C=C/c1ccccc1
[1]
  growth at 10 µM: 104%
[3]
  growth at 10 µM: 104%
[9]
  growth at 10 µM: 91.1%
[19]
  growth at 10 µM: 106%
[20]
  growth at 10 µM: 84.5%
[21]
  growth at 10 µM: 87.9%
[23]
  growth at 10 µM: 102%
[24]
  growth at 10 µM: 98.5%
[25]
  growth at 10 µM: 102%
[28]
  growth at 10 µM: 75.8%
[27]
  growth at 10 µM: 111%
